The test system of data set [1] is K-562R. Put plainly: Induction of ROS production in human K562R cells at 10 uM by DCFH-DA dye based spectrofluorometric method. It counts as functional, cell-based. The method in brief: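 K562R cells (RPMI-1640, 10% FBS, 37 °C, 5% CO2) treated 24 h at 10 μM, then probed with DCFH-DA. DCF fluorescence read at excitation 488 nm, emission 525 nm, normalized to total protein (F.I./mg protein). Mean ± SD, four experiments in triplicate.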

The test system of data set [2] is K-562R. Put plainly: Induction of apoptosis in human K562R cells assessed as early apoptotic cells at 10 uM by Annexin V staining-based flow cytometry (reference value: 8.51%). It counts as functional. On the technique in general: In flow cytometry, cells or beads pass a laser one at a time.
The test system of data set [3] is K562. Put plainly: Cytotoxicity against imatinib-sensitive human K562 cells assessed as decrease in cell viability after 24 hrs by XTT assay. It is filed as functional, cell-based. The conditions noted are these: K562, 24 h. The method in brief: (§1)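 K562R (imatinib-resistant) or K562S cells seeded at 1×10^4/well in phenol red-free RPMI, left 24 h, then exposed 24 h to various concentrations. XTT reagent added, 2 h incubation, absorbance at 450 nm; IC50 reported. Mean ± SD, four experiments in triplicate.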

For data set [4], the system named is K-562R. Put plainly: Effect on heme oxygenase 2 mRNA levels in human K562R cells at 10 uM by qRT-PCR method. It is filed as functional, cell-based. An outline of the steps:
(§2)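 K562R cells treated 24 h at 10 μM, rinsed in cold PBS and lysed in Trizol. HO-1 and HO-2 mRNA measured by real-time PCR alongside GAPDH. Mean ± SD, four experiments in triplicate.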
For orientation: In qPCR the cycle at which signal appears reflects the starting amount.

Data set [5] has as its system K-562R. In words: Induction of apoptosis in human K562R cells assessed as necrotic cells at 10 uM by Annexin V staining-based flow cytometry (reference value: 0.87%). It is filed as functional.
Data set [6] concerns the target T1, Heme oxygenase 1 (Homo sapiens) (UniProt P09601).
T1 sequence (whole entry): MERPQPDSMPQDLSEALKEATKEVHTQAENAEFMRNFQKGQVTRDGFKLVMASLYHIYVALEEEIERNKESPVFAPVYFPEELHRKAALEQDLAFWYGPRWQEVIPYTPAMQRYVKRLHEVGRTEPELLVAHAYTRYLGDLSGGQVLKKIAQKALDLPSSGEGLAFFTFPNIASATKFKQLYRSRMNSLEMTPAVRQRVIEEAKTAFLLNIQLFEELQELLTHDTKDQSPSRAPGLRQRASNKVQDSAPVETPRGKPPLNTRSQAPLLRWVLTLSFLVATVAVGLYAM
In words: Inhibition of heme oxygenase 1 in human K562R cell lysates assessed as decrease in bilirubin formation at 10 uM after 60 mins by spectrophotometric method. An outline of the steps: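 Intact K562R cells treated 24 h at 10 μM, then lysate (1 mg/mL) assayed. Mix: 20 mM Tris-HCl pH 7.4, liver biliverdin reductase 0.5–2 mg/mL, 1 mM NADPH, G6P/G6PDH, 25 μM hemin. 60 min at 37 °C in the dark, chloroform extraction, bilirubin by OD 464–530 nm. Mean ± SD, four experiments in triplicate.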

For data set [7], the system named is K-562R. In words: Induction of apoptosis in human K562R cells assessed as late apoptotic cells at 10 uM by Annexin V staining-based flow cytometry (reference value: 9.49%). It is filed as functional.
Data set [8] concerns the target Bcr/Abl fusion protein (Homo sapiens) (UniProt P00519+P11274). In words: Inhibition of BCR-ABL in human K562R cells assessed as decrease in CrKL phosphorylation at 10 uM by immuno blot analysis. It counts as cell-based. The method in brief:
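K562R cells treated 24 h at 10 μM and lysed. 20 μg protein separated on SDS-PAGE, transferred to nitrocellulose and probed with anti-CrkL and anti-pCrkL (1:1,000), then infrared-dye secondary antibody. Densitometry gives pCrkL/CrkL ratio as fold of untreated control. Four experiments in triplicate.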

Data set [9] concerns K-562R. Put plainly: Cytotoxicity against human K562R cells assessed as decrease in cell viability after 24 hrs by XTT assay. It is filed as functional, cell-based. An outline of the steps: as §1
For orientation: Formazan colour is commonly taken as a measure of viable cells.

Data set [10] deals with K-562R. In words: Induction of apoptosis in human K562R cells assessed as viable cells at 10 uM by Annexin V staining-based flow cytometry (reference value: 81.13%). It counts as functional. As to conditions: read-out: Activity.
Data set [11] concerns the target T2, Heme oxygenase 1 (Rattus norvegicus, UniProt P06762).
T2 sequence (P06762 whole entry): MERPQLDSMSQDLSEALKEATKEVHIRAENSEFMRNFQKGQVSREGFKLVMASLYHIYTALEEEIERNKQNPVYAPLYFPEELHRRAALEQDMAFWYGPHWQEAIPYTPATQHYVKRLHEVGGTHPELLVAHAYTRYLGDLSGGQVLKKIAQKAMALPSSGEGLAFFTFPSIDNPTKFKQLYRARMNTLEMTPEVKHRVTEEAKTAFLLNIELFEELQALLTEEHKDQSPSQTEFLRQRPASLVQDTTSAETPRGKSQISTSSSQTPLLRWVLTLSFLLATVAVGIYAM
In words: Inhibition of heme oxygenase 1 in Sprague-Dawley rat spleen microsomal fraction assessed as decrease in bilirubin formation using hemin as substrate after 60 mins by spectrophotometric method.

For data set [12], the system named is Lymphocyte. In words: Cytotoxicity against human lymphocytes assessed as decrease in cell viability at 10 uM after 24 hrs by XTT assay. It counts as cell-based. An outline of the steps:
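Lymphocytes from healthy volunteers isolated on Ficoll–Paque, grown in RPMI-1640 with 10% FBS and 1% penicillin/streptomycin at 37 °C, 5% CO2, and treated 24 h at 10 μM.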

In data set [13] the target is T1, Heme oxygenase 1 (Homo sapiens). In words: Inhibition of heme oxygenase 1 in human K562R cells assessed as decrease in HO-1 mRNA levels at 10 uM by qRT-PCR method. It is filed as cell-based. An outline of the steps: as §2

SMILES strings stand for the structures. Activity calls are given as the source filed them. No cut-off for these calls is given here.

Bcr/Abl fusion protein (Homo sapiens), sequence (P00519 whole entry, looked up, the tested form may be a part): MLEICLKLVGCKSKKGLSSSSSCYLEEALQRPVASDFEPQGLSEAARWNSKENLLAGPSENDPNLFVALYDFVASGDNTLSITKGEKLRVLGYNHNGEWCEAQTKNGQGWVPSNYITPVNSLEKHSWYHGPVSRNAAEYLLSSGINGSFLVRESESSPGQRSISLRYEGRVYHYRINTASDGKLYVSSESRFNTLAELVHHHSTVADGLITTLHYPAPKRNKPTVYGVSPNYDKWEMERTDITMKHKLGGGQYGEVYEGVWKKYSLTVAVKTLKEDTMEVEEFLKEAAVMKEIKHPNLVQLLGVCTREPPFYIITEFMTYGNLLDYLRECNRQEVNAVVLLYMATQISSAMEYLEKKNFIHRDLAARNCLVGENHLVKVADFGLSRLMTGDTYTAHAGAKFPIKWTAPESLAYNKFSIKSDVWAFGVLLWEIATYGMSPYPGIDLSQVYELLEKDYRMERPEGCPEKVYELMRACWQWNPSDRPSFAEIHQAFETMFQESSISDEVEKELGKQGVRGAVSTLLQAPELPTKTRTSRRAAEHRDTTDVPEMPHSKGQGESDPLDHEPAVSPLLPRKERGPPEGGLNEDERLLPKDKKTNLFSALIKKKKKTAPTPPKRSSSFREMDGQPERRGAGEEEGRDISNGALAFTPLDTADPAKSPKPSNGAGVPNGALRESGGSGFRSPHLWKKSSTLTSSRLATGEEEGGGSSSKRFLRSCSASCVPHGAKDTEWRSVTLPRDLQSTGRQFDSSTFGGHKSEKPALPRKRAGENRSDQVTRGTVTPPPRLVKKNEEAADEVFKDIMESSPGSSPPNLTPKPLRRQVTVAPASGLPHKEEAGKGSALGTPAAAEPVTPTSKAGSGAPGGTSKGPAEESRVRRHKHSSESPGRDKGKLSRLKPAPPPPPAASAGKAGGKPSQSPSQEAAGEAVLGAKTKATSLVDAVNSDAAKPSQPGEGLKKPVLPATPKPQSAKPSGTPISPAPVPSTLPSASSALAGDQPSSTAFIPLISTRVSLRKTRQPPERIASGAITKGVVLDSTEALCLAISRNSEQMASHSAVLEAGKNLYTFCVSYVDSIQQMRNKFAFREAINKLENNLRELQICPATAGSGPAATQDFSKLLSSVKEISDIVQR
Bcr/Abl fusion protein (Homo sapiens), sequence (P11274 whole entry, looked up, the tested form may be a part): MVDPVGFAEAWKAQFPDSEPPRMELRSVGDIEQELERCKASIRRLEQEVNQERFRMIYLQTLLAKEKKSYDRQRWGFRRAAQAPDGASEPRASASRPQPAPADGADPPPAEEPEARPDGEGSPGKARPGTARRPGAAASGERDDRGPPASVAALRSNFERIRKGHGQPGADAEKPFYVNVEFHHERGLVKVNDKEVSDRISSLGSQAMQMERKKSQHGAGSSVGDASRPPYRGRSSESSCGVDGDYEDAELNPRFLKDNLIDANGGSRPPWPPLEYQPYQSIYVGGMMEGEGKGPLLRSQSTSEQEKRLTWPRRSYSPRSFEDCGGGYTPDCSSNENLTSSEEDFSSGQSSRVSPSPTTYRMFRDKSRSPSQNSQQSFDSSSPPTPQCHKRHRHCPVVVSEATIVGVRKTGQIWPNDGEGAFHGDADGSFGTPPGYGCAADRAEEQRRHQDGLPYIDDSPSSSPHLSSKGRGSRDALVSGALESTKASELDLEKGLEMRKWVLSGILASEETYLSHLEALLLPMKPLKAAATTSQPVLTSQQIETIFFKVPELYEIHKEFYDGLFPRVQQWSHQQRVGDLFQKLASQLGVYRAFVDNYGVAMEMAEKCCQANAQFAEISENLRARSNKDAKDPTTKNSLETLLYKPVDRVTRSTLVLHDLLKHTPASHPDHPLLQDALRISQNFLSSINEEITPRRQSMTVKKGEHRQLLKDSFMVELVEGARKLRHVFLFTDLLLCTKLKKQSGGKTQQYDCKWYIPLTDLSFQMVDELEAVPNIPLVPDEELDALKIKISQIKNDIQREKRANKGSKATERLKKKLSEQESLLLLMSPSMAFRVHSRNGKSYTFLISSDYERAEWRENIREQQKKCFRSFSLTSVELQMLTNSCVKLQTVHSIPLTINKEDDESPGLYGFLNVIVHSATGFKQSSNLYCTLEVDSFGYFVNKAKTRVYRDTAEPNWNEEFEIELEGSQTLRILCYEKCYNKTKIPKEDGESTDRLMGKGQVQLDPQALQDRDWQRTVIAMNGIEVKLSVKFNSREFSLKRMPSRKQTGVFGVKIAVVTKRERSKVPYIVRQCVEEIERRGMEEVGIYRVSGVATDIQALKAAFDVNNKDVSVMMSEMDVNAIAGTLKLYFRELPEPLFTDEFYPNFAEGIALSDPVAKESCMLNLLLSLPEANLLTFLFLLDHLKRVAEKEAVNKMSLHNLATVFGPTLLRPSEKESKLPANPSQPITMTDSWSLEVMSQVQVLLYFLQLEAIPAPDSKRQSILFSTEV

Turning to `COc1ccc(C(=O)Nc2ccc(C)c(Nc3nccc(-c4cccnc4)n3)c2)cc1OCCCCn1ccnc1`, in data set [1], the result was Active. In addition, the Activity was 5.4% in [2], 3.85% in data set [5], 39.5% in [7] and “Non-Toxic” in [12]. Besides, the IC50 (commonly the concentration that inhibits the measured activity by half) in data set [3] was determined as 10.1 µM; in data set [9], 18.7 µM; in [11], 15.1 µM. The outcome in data set [4] was inactive. In addition, the inhibition result in [6] and in data set [8] was “Active” each time. In addition, the viability at 10 µM in [10] came to 51.3%.
On to `Cc1ccc(NC(=O)c2ccc([N+](=O)[O-])c(OCCCCn3ccnc3)c2)cc1Nc1nccc(-c2cccnc2)n1`, for which the Activity in data set [2] was 2.15%; in [5] it was 1.25%; in data set [7], 14.2%; in [12], “Non-Toxic”. For the same compound, the IC50 in [3] amounted to 25 µM; in data set [9] it was 47.6 µM; in [11] it was 4.03 µM. Further, the inhibition result in data set [8] was “Active”. For the same compound, the viability at 10 µM in [10] was 82.4%.
With `Cc1ccc(NC(=O)c2ccc(I)cc2OCCCCn2ccnc2)cc1Nc1nccc(-c2cccnc2)n1`, the IC50 in data set [3] was 57.4 µM; in [9] it was 51.8 µM; in [11] it was 15.1 µM.
Regarding `Cc1ccc(NC(=O)c2ccc(OCCCCn3ccnc3)c(I)c2)cc1Nc1nccc(-c2cccnc2)n1`, the IC50 in data set [3] stood at 32.5 µM; in [9], 52.4 µM; in data set [11] it was 74.9 µM. In addition, in data set [8], the inhibition result is “Active”.
Take `Cc1ccc(NC(=O)c2cc(I)ccc2OCCCCn2ccnc2)cc1Nc1nccc(-c2cccnc2)n1`: the IC50 in data set [3] worked out at 66.5 µM; in [9], 81.7 µM; in data set [11], 38.9 µM.
Take `Cc1ccc(NC(=O)c2cc(Br)cc(OCCCCn3ccnc3)c2)cc1Nc1nccc(-c2cccnc2)n1`: the result in [1] was Active. Further, the Activity in data set [2] was 1.55%; in data set [5], 9.65%; in data set [7] it was 47.6%; in data set [12], “Non-Toxic”. The IC50 in [3] stood at 6.5 µM; in [9], 19.1 µM; in data set [11], 28.6 µM. The outcome in data set [4] was inactive. The inhibition entry in data set [6] and in [8] was “Active” each time. Moreover, the viability at 10 µM in [10] was determined as 41.2%.
Take `Cc1ccc(NC(=O)c2cccc(OCCCCn3ccnc3)c2)cc1Nc1nccc(-c2cccnc2)n1`: the concentration for half-maximal inhibition (IC50) in [3] was 74.6 µM; in data set [9], 63.4 µM; in data set [11] it was 38.5 µM.
Regarding `Cc1ccc(NC(=O)c2ccc(Br)cc2OCCCCn2ccnc2)cc1Nc1nccc(-c2cccnc2)n1`, the values for the 50% inhibitory concentration (IC50) in [3], in data set [9] and in data set [11] were 66.1 µM, 44.6 µM and 0.95 µM, respectively. Further, the inhibition result in data set [8] was “Active”.
Consider `COc1ccc(C(=O)Nc2ccc(C)c(Nc3nccc(-c4cccnc4)n3)c2)c(OCCCCn2ccnc2)c1`, for which the figures for the IC50 in data set [3], in data set [9] and in data set [11] were 58.9 µM, 46.6 µM and 61.6 µM, respectively.
For `Ic1ccc(OCCCCn2ccnc2)cc1`, the result in [1] was Active. The IC50 in data set [3] was 69.1 µM; in data set [9], 84.4 µM. Besides, the inhibition entry in data set [6] was “Active”.
With `Cc1ccc(NC(=O)c2ccccc2OCCCCn2ccnc2)cc1Nc1nccc(-c2cccnc2)n1`, the values for the IC50 in data set [3], in data set [9] and in data set [11] were 47.5 µM, 83.4 µM and 28 µM, respectively.
As to `Cc1ccc(NC(=O)c2ccc(OCCCCn3ccnc3)c(Br)c2)cc1Nc1nccc(-c2cccnc2)n1`, the Activity in data set [2] is 2.3%; in [5], 0.65%; in data set [7], 13.15%; in data set [12], “Non-Toxic”. Moreover, the IC50 in data set [3] stood at 12 µM; in data set [9] it was 31.8 µM; in data set [11], 0.92 µM. Further, the inhibition result in data set [8] is “Active”. For the same compound, the viability at 10 µM in data set [10] came to 83.8%.
As to `Brc1cccc(OCCCCn2ccnc2)c1`, the result in data set [1] was Active. Besides, the values for the IC50 in data set [3] and in [9] were 68.3 µM and 81.7 µM, respectively. Besides, in data set [6], the inhibition entry was “Active”.
As for `Cc1ccc(N)cc1Nc1nccc(-c2cccnc2)n1`, in data set [11], the IC50 was more than 100 µM.
As for `Cc1ccc(NC(=O)c2ccc(CN3CCN(C)CC3)cc2)cc1Nc1nccc(-c2cccnc2)n1` [IMATINIB], the inhibition entry in data set [13] was “inactive”. The outcome in data set [1] was inactive. Further, the results for the Activity in data set [2], in data set [5] and in data set [7] were 6.25%, 0.79% and 3.6%, respectively. The half-maximal inhibitory concentration (IC50) in [3] was 1 µM; in data set [9], 98.8 µM; in data set [11], more than 100 µM. Also, the inhibition entry in data set [6] was “Active”. Besides, the viability at 10 µM in [10] is 89.4%.
For `COc1cc(C(=O)Nc2ccc(C)c(Nc3nccc(-c4cccnc4)n3)c2)ccc1OCCCCn1ccnc1`, the Activity is on record as 4.4% in data set [2], 2.9% in data set [5], 32.3% in [7] and “Non-Toxic” in data set [12]. Moreover, the IC50 in data set [3] was 29.5 µM; in data set [9], 27.1 µM; in data set [11] it was 56.6 µM. Also, the inhibition result in [8] was “Active”. In addition, in [10], the viability at 10 µM was determined as 60.4%.
In the case of `Cc1ccc(OCCCCn2ccnc2)c(C(=O)Nc2ccc(C)c(Nc3nccc(-c4cccnc4)n3)c2)c1`, the half-maximal inhibitory concentration (IC50) in data set [3] turned out to be 59.5 µM; in data set [9] it was 48.6 µM; in data set [11], 0.95 µM.
As to `Cc1ccc(NC(=O)c2ccc(OCCCCn3ccnc3)cc2)cc1Nc1nccc(-c2cccnc2)n1`, the IC50 in [3] is 49.9 µM; in [9], 99.4 µM; in [11], 66.2 µM.
